From ChEMBL document CHEMBL5331128, “Alicyclic Ring Size Variation of 4-Phenyl-2-naphthoic Acid Derivatives as P2Y14 Receptor Antagonists” (J Med Chem, 2023)
Values after ≈ are worked out from the molar mass of the structure shown. Active and inactive are the calls of the source.

Assays:
[1] = Cmax in Wistar rat plasma at 10 mg/kg, ip and measured upto 24 hrs; type: ADME, organism-based; parameters: time < 24 hrs, dose 10 mg/kg, route ip
[2] = test system: Mus musculus; experiment: Anti-asthmatic activity against OVA/Aspergillus-sensitized protease-mediated C57BL/6J mouse model allergic asthma assessed as reduction in lymphocytes in BAL fluid at 10 mg/kg,ip followed by 0.5 hrs OVA challenge and measured after 48 hrs; type: functional, organism-based; conditions: time 48.5 hrs
[3] = Stability in simulated intestinal fluid assessed as parent compound remaining after 120 mins; type: ADME; conditions: simulated gi fluid, 2 h
Procedure, shortened: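 Incubation in simulated gastric or intestinal fluid; percent parent remaining read at 120 min.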

[4] = target: T1, P2Y purinoceptor 14 (Mus musculus, UniProt Q9ESG6); experiment: Displacement of fluorescent tracer 4-(4-(1-(4-(1-(6-(3-carboxylato-4-(3-iminio-3H-xanthen-9-yl)benzamido)hexyl)-4,5-dihydro-1H-pyrrol-3-yl)butyl)piperidin-1-ium-4-yl)phenyl)-7-(4-(trifluoromethyl)phenyl)-2-naphthoate from mouse P2Y14R stably expressed in human HEK293 cells by flow cytometry; type: cell-based
T1 sequence (Q9ESG6 whole entry): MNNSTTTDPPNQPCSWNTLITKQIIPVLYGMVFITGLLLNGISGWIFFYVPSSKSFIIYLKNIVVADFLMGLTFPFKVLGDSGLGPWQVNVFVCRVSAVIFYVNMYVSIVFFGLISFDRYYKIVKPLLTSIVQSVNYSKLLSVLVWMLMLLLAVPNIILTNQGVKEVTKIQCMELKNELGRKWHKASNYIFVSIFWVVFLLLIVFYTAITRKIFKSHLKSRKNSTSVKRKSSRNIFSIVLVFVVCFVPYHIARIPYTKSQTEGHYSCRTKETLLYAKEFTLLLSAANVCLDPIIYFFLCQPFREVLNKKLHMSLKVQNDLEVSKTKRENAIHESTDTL
Procedure, shortened: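 Whole-cell competitive binding: CHO cells expressing hP2Y14R (or HEK-293 cells expressing mP2Y14R) incubated with AlexaFluor488-labelled antagonist tracer at 20 nM. […] Ki derived by dividing IC50 by 1.72.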

[5] = Solubility of compound in pH 7.4 incubated for 20 hrs by pION method; type: physicochemical; conditions: buffer, pH 7.4, 20 h
Procedure, shortened: (§1)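 pION method: 5 mM DMSO stocks diluted 1:100 into pION buffer at pH 4.0 or 7.4, incubated 20 h. Undissolved material removed by centrifugation at 14,000 rpm for 20 min, then supernatant mixed 1:1 with n-propanol. […] Mean ± SD reported.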

[6] = test system: Mus musculus; experiment: Protection against cardiac ischemia/reperfusion induced C57BL/6J mouse injury model assessed as reduction in infarct area by measuring AAR/TTA ratio at 2 mg/kg, sc prior to 0.5 hrs of myocardial ischemia and 48 h of reperfusion (Rvb= […]); type: functional; parameters: scale not given: the % may be the effect or the level left; conditions: time 48.5 hrs
[7] = test system: Mus musculus; experiment: Antiallodynic activity in CCI surgery neuropathic pain Hsd:ICR mouse model assessed as reversal of mechano-allodynia by measuring paw withdrawal threshold at 10 micromol/kg,ip and measured upto 5 days by von frey test; type: functional, organism-based; conditions: dose 10.0 µmol/kg, time <= 5.0 day
Procedure, shortened: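 CCI neuropathic pain in adult male Hsd:ICR (CD-1) mice (20–30 g). Single i.p. injection on day 7 after sciatic nerve constriction, at peak pain. Vehicle 10% (Kolliphor HS 15:DMSO 5:95) in saline, 0.2 mL. Paw withdrawal threshold by von Frey filaments on ipsilateral and contralateral hindpaws. Mean ± SD; two-way ANOVA with Dunnett's test versus day 0 and day 7.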

[8] = Cmax in Wistar rat plasma at 3 mg/kg, ip and measured upto 24 hrs; type: ADME, organism-based; parameters: dose 3 mg/kg, time < 24 hrs, route ip
[9] = test system: HepG2; experiment: Cytotoxicity in human HepG2 cells assessed as reduction in cell viability; type: toxicity, cell-based
[10] = target: Cytochrome P450 3A4 (Homo sapiens, UniProt P08684); experiment: Inhibition of CYP3A4 (unknown origin); type: ADME
[11] = Half life in Wistar rat at 1 mg/kg, ip and measured upto 24 hrs; type: ADME, organism-based; conditions: in vivo
[12] = Stability in mouse plasma assessed as parent compound remaining at 1 uM and measured at 120 mins by LC-MS/MS analysis; type: ADME, cell-free; conditions: 2 h
Procedure, shortened: (§2)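 Plasma from human, rat and mouse; percent parent remaining at 120 min.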

[13] = target: Cytochrome P450 2C19 (Homo sapiens, UniProt P33261); experiment: Inhibition of CYP2C19 (unknown origin); type: ADME
[14] = test system: Mus musculus; experiment: Anti-asthmatic activity against OVA/Aspergillus-sensitized protease-mediated C57BL/6J mouse model allergic asthma assessed as reduction in airway eosinophilia in BAL fluid at 10 mg/kg,ip followed by 0.5 hrs OVA challenge and measured after 48 hrs; type: functional, organism-based; conditions: time 48.5 hrs
[15] = Acute toxicity in Wistar rat assessed as morbidity at 1 to 10 mg/kg, ip and measured upto 24 hrs; type: organism-based; conditions: in vivo, dose 1-10 mg/kg
Procedure, shortened: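 Male Wistar rats; single dose at 1, 3 or 10 mg/kg i.p., or 0.5 mg/kg i.v. Animals were watched for mortality and morbidity over the experimental period, in the course of a plasma pharmacokinetic study.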

[16] = target: 5-hydroxytryptamine receptor 1B (Homo sapiens, UniProt P28222); experiment: Displacement of [3H]-5-CT from human 5-HT1B receptor assessed as inhibition constant by radioligand displacement assay
[17] = Lipophilicity, log D of compound at pH 7.4 incubated for 20 hrs by HPLC analysis; type: physicochemical; conditions: buffer
[18] = Solubility of compound in pH 4.0 incubated for 20 hrs by pION method; type: physicochemical; conditions: buffer, pH 4, 20 h; procedure, shortened: as §1
[19] = Protein binding in rat plasma assessed as bound fraction; type: ADME, cell-free
[20] = target: T2, P2Y purinoceptor 14 (Homo sapiens, UniProt Q15391); experiment: (§3) Displacement of fluorescent tracer 4-(4-(1-(4-(1-(6-(3-carboxylato-4-(3-iminio-3H-xanthen-9-yl)benzamido)hexyl)-4,5-dihydro-1H-pyrrol-3-yl)butyl)piperidin-1-ium-4-yl)phenyl)-7-(4-(trifluoromethyl)phenyl)-2-naphthoate from human P2Y14R stably expressed in CHO cells by flow cytometry; type: cell-based
T2 sequence (Q15391 whole entry): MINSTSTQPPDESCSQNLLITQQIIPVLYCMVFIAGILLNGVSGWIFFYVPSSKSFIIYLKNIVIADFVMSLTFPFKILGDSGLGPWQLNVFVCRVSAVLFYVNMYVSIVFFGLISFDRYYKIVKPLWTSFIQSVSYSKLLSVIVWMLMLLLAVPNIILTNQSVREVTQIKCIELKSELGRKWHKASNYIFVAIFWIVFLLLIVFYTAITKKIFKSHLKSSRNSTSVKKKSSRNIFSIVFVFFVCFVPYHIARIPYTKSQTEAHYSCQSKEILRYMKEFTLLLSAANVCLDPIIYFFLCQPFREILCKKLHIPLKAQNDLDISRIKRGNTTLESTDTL
Procedure, shortened: (§4)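 Whole-cell competitive binding: CHO cells expressing hP2Y14R (or HEK-293 cells expressing mP2Y14R) incubated with AlexaFluor488-labelled antagonist tracer at 20 nM.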

[21] = Microsomal stability in human liver microsomes assessed as half life; type: ADME, Microsome
[22] = Half life in Wistar rat at 10 mg/kg, ip and measured upto 24 hrs; type: ADME, organism-based; conditions: in vivo
[23] = target: T2, P2Y purinoceptor 14; experiment: as §3, with “cells assessed as inhibition constant” for “cells”; type: cell-based; procedure, shortened: as §4
[24] = Stability in human plasma assessed as parent compound remaining at 1 uM and measured at 120 mins by LC-MS/MS analysis; type: ADME, cell-free; conditions: 2 h; procedure, shortened: as §2

Sequence of 5-hydroxytryptamine receptor 1B (P28222 whole entry): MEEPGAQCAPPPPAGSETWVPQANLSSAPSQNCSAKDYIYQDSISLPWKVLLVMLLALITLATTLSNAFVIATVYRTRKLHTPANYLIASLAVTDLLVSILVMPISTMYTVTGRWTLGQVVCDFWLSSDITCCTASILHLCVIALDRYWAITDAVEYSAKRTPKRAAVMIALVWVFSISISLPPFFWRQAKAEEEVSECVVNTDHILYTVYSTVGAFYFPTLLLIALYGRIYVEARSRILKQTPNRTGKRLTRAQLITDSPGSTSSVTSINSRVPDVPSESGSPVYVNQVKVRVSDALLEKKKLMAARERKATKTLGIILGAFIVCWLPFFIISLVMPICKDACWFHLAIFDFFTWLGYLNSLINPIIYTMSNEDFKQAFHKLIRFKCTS
Sequence of Cytochrome P450 3A4 (P08684 whole entry): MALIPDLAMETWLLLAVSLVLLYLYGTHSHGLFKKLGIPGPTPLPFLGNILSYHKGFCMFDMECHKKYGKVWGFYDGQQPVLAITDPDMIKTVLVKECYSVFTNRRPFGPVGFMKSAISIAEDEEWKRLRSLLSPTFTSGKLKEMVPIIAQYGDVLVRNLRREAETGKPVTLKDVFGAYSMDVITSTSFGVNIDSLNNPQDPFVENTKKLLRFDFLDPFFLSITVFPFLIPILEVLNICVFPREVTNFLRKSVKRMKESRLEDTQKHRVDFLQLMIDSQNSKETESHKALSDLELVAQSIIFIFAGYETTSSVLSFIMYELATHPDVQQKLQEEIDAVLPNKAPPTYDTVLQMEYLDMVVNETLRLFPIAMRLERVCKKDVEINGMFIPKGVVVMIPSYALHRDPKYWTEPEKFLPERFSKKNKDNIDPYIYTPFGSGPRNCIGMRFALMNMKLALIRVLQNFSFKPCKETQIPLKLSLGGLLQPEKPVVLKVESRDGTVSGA
Sequence of Cytochrome P450 2C19 (P33261 whole entry): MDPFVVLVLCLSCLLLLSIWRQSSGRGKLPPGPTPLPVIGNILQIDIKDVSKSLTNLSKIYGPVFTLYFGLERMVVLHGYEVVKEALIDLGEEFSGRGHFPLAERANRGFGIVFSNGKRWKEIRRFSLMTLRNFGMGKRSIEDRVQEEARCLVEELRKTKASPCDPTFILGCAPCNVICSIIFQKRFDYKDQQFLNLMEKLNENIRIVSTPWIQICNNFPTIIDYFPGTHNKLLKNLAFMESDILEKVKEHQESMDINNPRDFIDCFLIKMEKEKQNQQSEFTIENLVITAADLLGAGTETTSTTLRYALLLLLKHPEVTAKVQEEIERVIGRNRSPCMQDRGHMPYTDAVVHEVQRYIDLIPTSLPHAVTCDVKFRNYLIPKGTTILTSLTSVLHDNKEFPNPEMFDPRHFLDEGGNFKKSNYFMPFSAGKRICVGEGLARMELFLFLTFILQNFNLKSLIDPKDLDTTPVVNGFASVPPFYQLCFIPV

SMILES: O=C(O)c1cc(-c2ccc([C@]3(O)[C@@H]4CNC[C@H]3C4)cc2)c2ccc(-c3ccc(C(F)(F)F)cc3)cc2c1
- Cmax [1]: 4000 nM
- Activity [2]: inactive
- Stability [3]: 93.3%
- IC50 [4]: 0.0048 µM
- solubility [5]: 1.4 µg/mL (≈ 2.78 µM)
- Activity [6]: 33.7%
- Activity [7]: Active
- Cmax [8]: 1300 nM
- IC50 [9]: 32.6 µM
- IC50 [10]: > 30 µM
- t1/2 [11]: 3.01 h
- Stability [12]: 100%
- IC50 [13]: > 30 µM
- Activity [14]: Active
- Activity [15]: Non-Toxic
- Ki [16]: 6 µM
- logD at 20 h [17]: 1.2
- solubility [18]: 7.1 µg/mL (≈ 14.1 µM)
- PPB [19]: 99.48%
- IC50 [20]: 0.00592 µM
- t1/2 [21]: > 6.67 h
- t1/2 [22]: 4.15 h
- Ki [23]: 0.00344 µM
- Stability [24]: 91.1%
